Experimental data from different studies.
Organism: Mycobacterium tuberculosis
Effect on: microbial growth

| Structure (SMILES) | method | cell line | strain | time | MIC |
| --- | --- | --- | --- | --- | --- |
| CO[C@H]1/C=C/O[C@@]2(C)Oc3c(C)c(O)c4c(O)c(c(/C=N/N5CCN(C)CC5)c(O)c4c3C2=O)NC(=O)/C(C)=C\C=C\[C@H](C)[C@H](O)[C@@H](C)[C@@H](O)[C@@H](C)[C@H](OC(C)=O)[C@@H]1C | resazurin | – | H37RV | 7 days | 0.061 µM |
| Cc1ccn2c(C(=O)NCc3cccc(S(F)(F)(F)(F)F)c3)c(C)nc2c1 | – | – | H37RV | 5 days | 0.65 µM |
| COC(=O)c1cc(-c2cccc(NC(=O)Nc3ccc(F)c(F)c3)c2)on1 | – | – | ATCC27294 H37RV | 7 days | 0.5 µg/mL |
| Cc1ccc(C)n1-c1ccc(-c2nnc(-c3ccc(O)cc3)[nH]2)cc1 | broth dilution | – | H37RV | 21 days | 16 µg/mL |
| COc1ccc(Cc2c(C)c(C#N)c3[nH]c4ccccc4n3c2=O)cc1 | broth dilution | – | H37RV | – | 0.25 µg/mL |
| COC(=O)c1cc(-c2cccc(NC(=S)Nc3cccc(Br)c3)c2)on1 | – | – | ATCC27294 H37RV | 7 days | 8 µg/mL |
| CC1=NN(CNc2c(O)c(S(=O)(=O)O)cc3ccccc23)C(=O)C1=NNn1c(-c2ccccc2)nc2ccccc2c1=O | resazurin | – | H37RV | – | 20.9 µM |
| CC[C@@H](CO)NCCN[C@@H](CC)CO | – | – | ATCC27294 H37RV | 7 days | 1 µg/mL |
| O=[N+]([O-])c1cn2c(n1)OC[C@@H](OCc1ccc(N3CCCCC3)cc1)C2 | – | – | H37RV | – | 0.4 to 0.8 µg/mL |
| NNC(=O)c1ccncc1 | – | – | ATCC27294 H37RV | 7 days | 0.03 µg/mL |
| Cc1cc(N)c2ccccc2[n+]1CCCCCCCCCC[n+]1c(C)cc(N)c2ccccc21 | broth dilution | – | – | – | 1.2 µg/mL |
| O=C1C(=NNc2nc(-c3ccccc3)cs2)C(N=Cc2ccc(O)c(O)c2)=NN1c1ccccc1 | resazurin | – | H37RV | – | 3.12 µg/mL |
| CC1CC(C)(C)CC2(C1)SCC(=O)N2NC(=O)c1[nH]c2ccc(Cl)cc2c1-c1ccccc1 (centres unmarked) | – | – | ATCC27294 H37RV | – | 500 µM |
| Cc1ccc(C)n1-c1ccc(-c2n[nH]c(=S)[nH]2)cc1 | broth dilution | – | H37RV | 21 days | 2 µg/mL |
| CC1CCCC2(C1)SCC(=O)N2NC(=O)c1[nH]c2ccc(Cl)cc2c1-c1ccccc1 (centres unmarked) | – | – | ATCC27294 H37RV | – | 16 µM |
| NNC(=O)c1ccncc1 | – | THP-1 | H37RV | – | 0.22 µM |
| COC(=O)c1cc(-c2cccc(NC(=O)Nc3ccc(Cl)c(Cl)c3)c2)on1 | – | – | ATCC27294 H37RV | 7 days | 0.25 µg/mL |
| CC[C@@H](CO)NCCN[C@@H](CC)CO | resazurin | – | H37RA | 14 days | 1 µg/mL |
| N=C(N)Cc1ccc(NC(=O)c2ccc(C(=O)Nc3ccc(CC(=N)N)cc3)cc2)cc1 | – | – | H37RV | 7 days | 1 µg/mL |
| CCCCCCC/C=C\[C@H](O)C#CC#C[C@@H](O)CC | resazurin | – | ATCC35801 ERDMAN | 7 days | 49.5 µg/mL |
